Assay results from different studies.
Each line is one published result; the experiments were not run side by side.
Target: D(3) dopamine receptor (DRD3, Homo sapiens, UniProt P35462)

O=C(Nc1cccnn1)N1CCN([C@@H]2CCOc3cc(C(F)(F)F)ccc32)CC1
inhibition (cell-free assay; 20 µM): 9%

C[C@H](C(=O)N[C@H]1COc2ccccc2[C@@H]1S(C)(=O)=O)c1ccc(F)cc1
inhibition (cell-free assay; 10 µM): 6%

Cc1c(N2CCNCC2)nc2ccc(Br)cc2c1C(=O)NC[C@H](CCC(=O)O)c1ccccc1Cl
inhibition (ligand displacement; 10 µM): 3.81%

CN(CCN1CCC(OC(=O)Nc2ccccc2-c2ccccc2)CC1)C(=O)c1ccc(CN2CCC(C(N)=O)CC2)cc1
inhibition (ligand displacement; radioligand; 1 µM): -4%

CC(C)N1CCC[C@H]1CNC(=O)c1cn(C2CCCC2)c(=O)c2c1c1ccccc1n2C
inhibition (ligand displacement; radioligand; 10 µM): 26%

N#CC1(c2ccccn2)CCN(Cc2cc(C(=O)O)c(=O)n3ccccc23)CC1
inhibition (cell-free assay; 10 µM): -7.39%

COc1ccc(C(=O)NCc2cc(C(C)C)no2)cc1OC1CCN(C)CC1
inhibition (ligand displacement; radioligand; 10 µM): 15%

CCc1ccc(OCC(=O)N2CCN(Cc3ccc4c(c3)OCO4)CC2)c(Br)c1
inhibition (enzyme activity; inhibitor; 10 µM): -4.8%

COCc1c(-c2cc3cc(C)cc(OC)c3s2)c2c(N)ncnn2c1CN1CCNC(=O)C1
inhibition (ligand displacement; radioligand; 10 µM): 29%

c1ccc(C2(N3CCCCC3)CCCCC2)cc1
inhibition (enzyme activity; inhibitor; 10 µM): -9.9%

c1ccc(C(NCCNC(c2ccccc2)c2ccccc2)c2ccccc2)cc1
inhibition (cell-free assay; 10 µM): 77%

CC(C)Cn1cnc2c(N)nc3ccccc3c21
inhibition (ligand displacement; radioligand; 10 µM): 18%

COc1ccc(S(=O)(=O)N2CCCCC2)cc1C
inhibition (ligand displacement; radioligand; 10 µM): < 30%
